# Compound activity as filed in PubChem.
# Compounds with a hit are over-represented: about 2.2% of the library has one in this group of screens.
# Wee1 degr inh: human Wee1 degradation inhibition, primary screen | HeLa Luc-Wee1K328M stability, luciferase luminescence; 100% = proteasome inhibitor MG132 effect | reporter increase, % at 5 µM | actives 1.2% (n = 220,000) | AID 1321;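 active = activation above the mean of all tested compounds plus 3 SD, set per screening run, cut at about 8.8% in these data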;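 also: cells exposed to compound for 20 h before luminescence read; 0% = DMSO alone and 100% = MG132 at 30 µM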
# Target sequence (P30291 whole entry K328M): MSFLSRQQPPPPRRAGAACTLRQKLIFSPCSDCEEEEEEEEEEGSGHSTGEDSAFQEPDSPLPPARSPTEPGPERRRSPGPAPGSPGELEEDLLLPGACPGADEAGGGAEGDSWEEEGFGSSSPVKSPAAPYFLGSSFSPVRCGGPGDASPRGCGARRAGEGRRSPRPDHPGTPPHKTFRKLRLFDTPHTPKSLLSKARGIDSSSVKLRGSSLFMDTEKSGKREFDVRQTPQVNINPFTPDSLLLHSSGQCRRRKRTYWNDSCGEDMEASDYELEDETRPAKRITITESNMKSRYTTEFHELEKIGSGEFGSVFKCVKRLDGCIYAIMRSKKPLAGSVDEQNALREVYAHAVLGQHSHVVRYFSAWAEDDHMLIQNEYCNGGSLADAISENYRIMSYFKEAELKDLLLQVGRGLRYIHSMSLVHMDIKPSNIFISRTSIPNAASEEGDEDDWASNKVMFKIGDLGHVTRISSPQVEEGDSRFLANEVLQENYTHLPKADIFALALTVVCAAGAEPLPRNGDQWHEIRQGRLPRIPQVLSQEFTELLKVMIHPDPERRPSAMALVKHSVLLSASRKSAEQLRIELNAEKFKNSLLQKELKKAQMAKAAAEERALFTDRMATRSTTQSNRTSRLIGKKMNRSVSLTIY
# p97 ATPase inh: blocks human p97 ATPase activity. P55072. recombinant p97 ATPase, Kinase-Glo ATP luminescence, 3 h. inhibition, % at 8 µM. actives 0.42% (n = 220,000); in the data active = inhibition above about 15%;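 also: 0% = DMSO vehicle and 100% = wells lacking enzyme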
# RBBP9 inhibitor: inhibitors of human serine hydrolase RBBP9. O75884. recombinant RBBP9, FP-Rh probe fluorescence polarization. inhibition, % at 7.94 µM. actives 0.2% (n = 220,000);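 active = inhibition above the campaign mean of all tested compounds plus 3 SD, cut at about 14% in these data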;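 also: plate controls were DMSO wells with RBBP9 for no effect and wells lacking RBBP9 protein for full effect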
#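 Measured by: FP readout at 525/598 nm; material: recombinant human RBBP9; also added: Serine-hydrolase probe FP-Rh, 375 nM pre-mixing; medium: Tris buffer pH 8.0, NaCl, Pluronic; replication: one well per compound; doses: one concentration, 7.94 µM nominal, 0.794% DMSO; timing: preincubation 30 min plus labeling 45 min at 25 °C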
# PKD1 inh: blocks activity of human protein kinase D1; Q15139; PKD1 kinase fluorescence polarization assay; inhibition, % (concentration not given with the values); actives 0.056% (n = 200,000); AID 797; in the data active = inhibition above about 50%
# Redox H2O2 prof: compounds producing H2O2 with reducing agent – biochemical, NIH compound library profiling, artefact control for MLSCN library redox annotation, primary screen; actives 0.03% (n = 200,000); DTT-dependent redox cycling H2O2, phenol red/HRP absorbance; 100% = 100 µM peroxide control, 0% = buffer; activation, % at 10 µM;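 active = activation of at least 50% relative to the plate's high and low controls in the primary single-dose screen; inactive = activation below 50%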;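 also: compound incubated with DTT at 0.8 mM final as the reducing agent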
# Arbovirus inh: antivirals against arbovirus infection; arbovirus infection cell-based antiviral screen; inhibition, % at 10 µM; actives 0.37% (n = 200,000); AID 1251; in the data active = inhibition above about 30%
# Numbers without * were called inactive; x = no result given.
SMILES,Wee1 degr inh,p97 ATPase inh,RBBP9 inhibitor,PKD1 inh,Redox H2O2 prof,Arbovirus inh
N#CCCN(Cc1cccnc1)C(=S)Nc1ccccc1Cl,2,5,-3,-8,0,19
O=C(/C=C/c1ccc([N+](=O)[O-])cc1)Nc1cccnc1,10*,-6,-7,-14,-5,-7
CN(CC1CCOCC1)C(=O)CC1C(=O)NCCN1Cc1ccc(-c2ccccc2)cc1 (stereo unspecified),9.1*,-2,-3,5,-1,6
Cc1c(C)c(C)c(CO/N=C/c2cccs2)c(C)c1C,7,1,-1,x,x,x
CC(=O)Nc1ccc2ccccc2c1,2,-2,-5,-1,0,6
C=C(C)C1Cc2cc3ccc(=O)oc3cc2O1 (stereo unspecified),4,-5,5,-20,0,-3
Cc1noc(C)c1COC(=O)c1cnc(Cl)c(Cl)c1,3,2,2,-3,0,-8
FC(F)(F)c1cc(N2CCN(Cc3ccccc3)CC2)c2ccccc2n1,10*,-2,4,x,x,x
CCOc1ccc(C2C=C(c3ccc(C)cc3)Nc3ncnn32)cc1 (stereo unspecified),0,-7,-13,-12,-1,32*
O=C(O)CC(=O)Nc1ccc(Oc2ccc(C(F)(F)F)cn2)c(Cl)c1,9.2*,4,-9,-3,0,11
O=C(CSc1ncn(-c2ccccc2)n1)Nc1nc2ccccc2s1,-1,2,-9,-8,-4,40*
O=C(CCC(=O)N1CCN(S(=O)(=O)c2ccc(Cl)cc2)CC1)Nc1ccc2ccccc2c1,10*,9,-11,-6,1,1
CCOc1ccccc1C(=O)Nc1cc(OC)ccc1OC,0,3,2,-14,-1,-9
CCOC(=O)C1(Cc2cccc(OC)c2)CCN(Cc2cccc(OC)c2O)CC1,-2,-4,-4,3,-1,33*
COc1ccc(NC(=O)CCN2CCN(S(=O)(=O)c3ccc(Cl)cc3)CC2)cc1,2,4,-3,-13,0,1
CC1CC(C)CN(c2nc(NCc3ccco3)nc(N)c2[N+](=O)[O-])C1 (stereo unspecified),11*,-3,0,14,-1,33*
Cc1ccc(-c2cc(C(F)(F)F)c(C#N)c(=O)[nH]2)cc1,-1,3,-4,1,0,54*
CNc1ncc(C(=O)c2ccc(Cl)c(Cl)c2)s1,1,-4,-5,2,-6,-10
CC(C)c1ccccc1NS(C)(=O)=O,16*,4,3,-5,0,-3
Cc1noc(C)c1C(=O)OC(C)C(=O)Nc1ccc(S(=O)(=O)NC(C)C)cc1 (stereo unspecified),0,1,-8,1,0,1
Nc1c(C2=NCCO2)nnn1Cc1ccccc1,9.2*,0,-2,-9,3,7
COc1ccc(NC(=O)/C(Cl)=C(/Cl)S(=O)Cc2ccc(Cl)cc2)cn1 (stereo unspecified),13*,20*,-11,-4,10,-34
Cc1[nH][nH]c(=O)c1C(c1c(C)[nH][nH]c1=O)c1cn(Cc2cccc3ccccc23)c2ccccc12,0,27*,-4,-2,-4,-18
CCOC(=O)c1c(CN2CCN(Cc3ccccc3)CC2)n(C)c2cc(Br)c(OC)cc12,0,-6,-7,5,0,-4
CCN=C1S/C(=C\c2ccc(-c3cccc(C(=O)O)c3)o2)C(=O)N1CC,7,6,2,2,0,41*
SMILES,Wee1 degr inh,p97 ATPase inh,RBBP9 inhibitor,PKD1 inh,Redox H2O2 prof,Arbovirus inh
CCOc1cccc2sc(NN)nc12,-1,0,-5,-7,0,38*
CCC(=O)Nc1cccc(-c2cnc3ccccc3n2)c1,-1,-5,5,-7,0,-3
O=CNCC(=O)NCCc1ccc(Cl)cc1,-2,-6,-10,-6,-3,37*
Cc1ccc(CCNC(=O)CN(C)S(=O)(=O)c2ccc3c(c2)n(C)c(=O)c(=O)n3C)cc1,-2,-4,-5,x,x,x
CCc1ccc(-c2ccc(SCc3ccccn3)nn2)cc1,9.1*,0,-9,5,-1,-13
COc1ccccc1NC(=O)c1csc2c1CCCC2,0,-2,-6,3,-6,12
O=C(NC1CCCCC1)C(=S)N1CCOCC1,0,8,-2,3,0,9
O=C(O)c1cnc(-c2ccccc2)nc1Sc1ccccc1Cl,-1,4,-3,-11,2,43*
O=C(Nc1ccccc1C(=O)O)c1cccc(NC(=O)c2ccc(Br)o2)c1,-2,13,3,1,0,32*
Cc1ccc(NC(=O)c2csc(-c3ccccc3)c2C)cc1,2,0,3,-2,-2,2
O=C(NC(C(=O)c1ccccc1)N1CCCCC1)c1ccccc1 (stereo unspecified),0,2,-11,-15,-2,3
CN(C1CC(C)(C)NC(C)(C)C1)S(=O)(=O)CC12CCC(CC1=O)C2(C)C (stereo unspecified),-3,5,2,x,x,x
Cc1nc(S(=O)(=O)Nc2ccccc2C(=O)NCC2CC2)cn1C,-3,0,-9,x,x,x
CCc1nc(SCC(=O)Nc2ccc(N(C)C)cc2)c2ccccc2n1,-4,3,0,x,x,x
CN1CCC(OC(=O)c2cccc(Cl)c2)CC1,-3,1,-5,-2,0,-2
COCCn1c(-c2ccccc2)cnc1SCC(=O)Nc1cccc2ccccc12,-2,-6,7,1,0,38*
O=C(O)Cc1cc(I)c(Oc2ccc(O)c(I)c2)c(I)c1,1,3,-9,-1,-1,52*
COC(=O)c1nnn(Cc2ccccc2)c1N,-1,-5,-9,0,0,-13
CCOC(=O)C1(Cc2cccc(F)c2)CCN(CC(O)CO)CC1 (stereo unspecified),10*,4,-5,x,x,x
O=C(Cn1c(NCCO)nc2ccccc21)c1ccccc1,1,8,-5,-9,0,8
Cc1ccc(-n2cccc2/C=C2\C(=N)N3N=C(c4ccco4)SC3=NC2=O)cc1,-1,4,-12,-5,0,46*
CCNC(=O)CSc1nc2ccccc2c(=O)n1-c1cc(OC)ccc1OC,4,6,-7,6,-1,-3
c1ccc2c(c1)ncc1cccn12,-2,10,-5,-7,0,1
CC(C)C1Nc2ccc(C(=O)O)cc2C2C=CCC21 (stereo unspecified),-3,5,3,-2,0,15
O=C(COC(=O)/C=C/c1ccc(Cl)cc1Cl)NCc1ccco1,9.7*,0,-11,-5,-2,5
